The text below walks through data of ChEMBL document CHEMBL3112425, “Design, synthesis, and structure-activity relationship studies of a potent PACE4 inhibitor” (J Med Chem, 2014).

pIC50, pKi: −log10 of the molar value. Peptide text beside a SMILES is read from it. * marks the point of attachment. X1 = N=C(N)NC/C=C/CN*

One series concerns PC-3. Kind of series: Cytotoxicity against human PC3 cells after 72 hrs by MTT assay. The format is functional, cell-based. The conditions noted are these: PC-3, 72 h. In short, it runs like this:
(§1)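 Prostate cancer cells were kept in RPMI 1640 at 37 °C, 5% CO2, with 5% FBS for DU145 and 10% FBS for LNCaP and PC3. After 24 h, medium was changed and peptides added at various concentrations, up to 350 μM. Viability was read by MTT after 72 h treatment. IC50 from dose–response curves, triplicate, mean ± SEM.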

Series [1] concerns the target T1, Proprotein convertase subtilisin/kexin type 6 (Homo sapiens, UniProt P29122).
T1 sequence (P29122 whole entry): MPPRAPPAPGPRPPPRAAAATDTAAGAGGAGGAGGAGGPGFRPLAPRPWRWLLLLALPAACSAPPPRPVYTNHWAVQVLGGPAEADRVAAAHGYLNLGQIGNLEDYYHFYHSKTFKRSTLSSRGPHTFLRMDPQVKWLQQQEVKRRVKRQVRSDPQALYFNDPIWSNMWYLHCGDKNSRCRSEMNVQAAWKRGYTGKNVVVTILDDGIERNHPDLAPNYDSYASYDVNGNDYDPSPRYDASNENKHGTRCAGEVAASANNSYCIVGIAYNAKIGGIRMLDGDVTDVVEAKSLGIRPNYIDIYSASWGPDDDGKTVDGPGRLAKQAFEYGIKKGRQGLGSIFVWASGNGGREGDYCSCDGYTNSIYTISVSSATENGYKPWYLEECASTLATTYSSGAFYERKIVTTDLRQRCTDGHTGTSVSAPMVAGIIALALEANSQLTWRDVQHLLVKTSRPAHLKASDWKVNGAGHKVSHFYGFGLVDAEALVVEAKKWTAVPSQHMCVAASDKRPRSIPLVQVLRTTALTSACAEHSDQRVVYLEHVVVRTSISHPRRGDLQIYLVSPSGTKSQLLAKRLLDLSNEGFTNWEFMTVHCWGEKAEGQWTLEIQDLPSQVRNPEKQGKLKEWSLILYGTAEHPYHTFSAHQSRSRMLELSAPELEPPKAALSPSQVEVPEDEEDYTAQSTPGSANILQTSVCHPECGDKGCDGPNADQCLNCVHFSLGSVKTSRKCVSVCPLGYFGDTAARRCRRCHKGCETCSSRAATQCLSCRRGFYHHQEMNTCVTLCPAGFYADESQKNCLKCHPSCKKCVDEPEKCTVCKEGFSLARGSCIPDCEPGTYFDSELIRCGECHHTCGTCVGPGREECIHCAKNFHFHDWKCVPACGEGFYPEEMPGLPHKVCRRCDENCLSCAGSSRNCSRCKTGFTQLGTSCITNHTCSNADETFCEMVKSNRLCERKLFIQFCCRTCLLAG
Put plainly: Inhibition of human recombinant PACE4 expressed in drosophila schneider 2 cells using pyroGlu-Arg-Thr-Lys-Arg-AMC as substrate after 1 hr. In short, it runs like this:
(§2)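 Human enzymes were expressed in Drosophila S2 cells and purified. Fluorogenic pyroGlu-RTKR-AMC was used at fixed concentration with varied inhibitor, 37 °C over 1 h. Buffers: furin, 100 mM Hepes pH 7.5, 1 mM CaCl2, 1 mM β-mercaptoethanol, 1.8 mg/mL BSA; PACE4 and PC7, 20 mM Bis-Tris pH 6.5, 1 mM CaCl2, 1.8 mg/mL BSA; PC2, same buffer at pH 5.7. Ki from IC50 (Cheng–Prusoff), or apparent Ki (Morrison) for tight binders. Triplicate, mean ± SD.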

The next series concerns the target Furin (Homo sapiens, UniProt P09958). Kind of series: Inhibition of human recombinant furin expressed in drosophila schneider 2 cells using pyroGlu-Arg-Thr-Lys-Arg-AMC as substrate after 1 hr. In short, it runs like this: as §2
For series [2], the target named is T2, Neuroendocrine convertase 2 (Homo sapiens, UniProt P16519).
T2 sequence (P16519 whole entry): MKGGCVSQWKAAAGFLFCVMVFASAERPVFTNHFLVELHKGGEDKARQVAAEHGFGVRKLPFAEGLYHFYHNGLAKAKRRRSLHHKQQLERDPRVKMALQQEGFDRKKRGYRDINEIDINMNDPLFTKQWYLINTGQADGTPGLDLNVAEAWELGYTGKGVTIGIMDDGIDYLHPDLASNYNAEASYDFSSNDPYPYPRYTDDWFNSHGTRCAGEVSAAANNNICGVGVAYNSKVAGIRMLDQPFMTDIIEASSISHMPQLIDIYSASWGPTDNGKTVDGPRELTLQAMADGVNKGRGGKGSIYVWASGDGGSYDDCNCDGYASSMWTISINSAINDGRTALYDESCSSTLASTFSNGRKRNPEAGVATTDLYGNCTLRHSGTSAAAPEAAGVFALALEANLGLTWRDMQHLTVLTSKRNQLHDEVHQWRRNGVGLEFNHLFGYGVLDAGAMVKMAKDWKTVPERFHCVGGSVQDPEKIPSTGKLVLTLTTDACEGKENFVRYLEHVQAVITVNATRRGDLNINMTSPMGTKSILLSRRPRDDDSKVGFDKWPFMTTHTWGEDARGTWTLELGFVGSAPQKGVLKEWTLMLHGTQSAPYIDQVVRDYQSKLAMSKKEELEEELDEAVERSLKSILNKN
Put plainly: Inhibition of human PC2 expressed in drosophila schneider 2 cells using pyroGlu-Arg-Thr-Lys-Arg-AMC as substrate after 1 hr. The method in brief:
as §2

A further series concerns Plasma. Put plainly: Drug degradation in CD-1 mouse plasma at 0.5 ug/uL after 30 mins by MALDI-TOF MS analysis. The conditions noted are these: 0.5 h. The format is ADME, cell-free. In short, it runs like this: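 For fragment mapping, 100 μg peptide was incubated in murine plasma at 37 °C. At each time point, plasma samples were quenched with 3% TFA. Proteins were precipitated with 2 volumes acetonitrile and centrifuged at 17 000g. Supernatants were analyzed by MALDI-TOF MS for C-terminally truncated fragments.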

A further series has as its system LNCaP. Kind of series: Cytotoxicity against human LNCAP cells after 72 hrs by MTT assay. Format: functional, cell-based. The method in brief:
as §1

The subject of series [3] is DU-145. Kind of series: Cytotoxicity against human DU145 cells after 72 hrs by MTT assay. Format: functional, cell-based. To be noted: DU-145, 72 h. In short, it runs like this:
as §1

In series [4] the test system is DU-145. Kind of series: Cellular uptake in human DU145 cells after 1 hr by propidium iodide staining-based FACS analysis. The format is ADME, cell-based. To be noted: du-145, 1 h. The method in brief:
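FITC-βAla-labelled peptides at 10 μM were given to DU145 cells for 1 h in serum-free RPMI. Cells were collected, then washed twice with 0.05% trypsin (5 min, 37 °C) to strip membrane-bound peptide. Propidium iodide (10 μg/mL, 2 min) excluded damaged cells. FACS read 10 000 events/sample as geometric mean fluorescence, against untreated-cell autofluorescence.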

A short description of series [5]: Half life in CD-1 mouse plasma at 0.5 ug/uL by RP-HPLC analysis. Format: ADME, cell-free. The method in brief: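 Peptides at 0.5 μg/μL were incubated at 37 °C in heparinized plasma pooled from mixed-sex CD1 mice. At each time point the reaction was stopped with 1 M guanidinium-HCl, then acetonitrile, and proteins were spun out. Supernatant peptide AUC (RP-HPLC) was compared with non-incubated samples. Half-life came from a one-phase decay fit. Run ≥3 times, duplicate per time point.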

Furin, sequence (P09958 whole entry): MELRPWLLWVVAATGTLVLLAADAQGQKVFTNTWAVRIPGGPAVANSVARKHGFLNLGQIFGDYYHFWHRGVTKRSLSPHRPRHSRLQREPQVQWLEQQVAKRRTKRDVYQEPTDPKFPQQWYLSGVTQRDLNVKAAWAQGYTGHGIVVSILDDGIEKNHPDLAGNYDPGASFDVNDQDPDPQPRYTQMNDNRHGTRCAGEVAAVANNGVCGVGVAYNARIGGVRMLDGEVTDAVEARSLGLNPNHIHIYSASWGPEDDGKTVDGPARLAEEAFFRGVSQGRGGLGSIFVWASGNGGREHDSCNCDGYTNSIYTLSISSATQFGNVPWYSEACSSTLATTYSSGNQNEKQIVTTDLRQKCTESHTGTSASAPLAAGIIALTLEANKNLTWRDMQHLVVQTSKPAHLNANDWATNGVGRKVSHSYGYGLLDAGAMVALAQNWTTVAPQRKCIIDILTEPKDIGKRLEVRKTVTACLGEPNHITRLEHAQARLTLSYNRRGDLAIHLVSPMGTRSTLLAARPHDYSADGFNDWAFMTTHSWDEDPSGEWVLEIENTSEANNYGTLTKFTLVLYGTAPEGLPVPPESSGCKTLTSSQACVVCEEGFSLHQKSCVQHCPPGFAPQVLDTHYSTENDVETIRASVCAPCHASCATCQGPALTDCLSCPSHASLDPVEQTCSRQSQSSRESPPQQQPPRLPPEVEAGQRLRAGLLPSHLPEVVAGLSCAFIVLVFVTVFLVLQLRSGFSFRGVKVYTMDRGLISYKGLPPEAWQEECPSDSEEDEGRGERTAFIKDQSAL

Take `CC(=O)N[C@@H](CC(C)C)C(=O)N[C@@H](CC(C)C)C(=O)N[C@@H](CC(C)C)C(=O)N[C@@H](CC(C)C)C(=O)N[C@@H](CCCNC(=N)N)C(=O)N[C@H](C(=O)N[C@@H](CCCCN)C(=O)NC/C=C/CNC(=N)N)C(C)C` (Ac-LLLLRVK-X1): the pIC50 with PC-3 is 3.70; in the series with LNCaP, 4.15; with DU-145 [3], 4.05. Further, the pKi in series [1] is 8.28; at Furin, 7.57; in [2] it was 8.77. For the same compound, the Stability result with Plasma is recorded as “Unstable”. Further, the Drug uptake result in the series with DU-145 [4] is “Active”. In [5], the half-life at 0.5 ug/uL is 7.2 h.
